In ChEMBL document CHEMBL4680306, “The 3-D conformational shape of N-naphthyl-cyclopenta[d]pyrimidines affects their potency as microtubule targeting agents and their antitumor activity” (Bioorg Med Chem, 2021):

Assays:
SNB-19 = experiment: Cytotoxicity against human SNB-19 cells assessed as inhibition of cell growth measured after 48 hrs by SRB assay; type: functional
OVCAR-4 = experiment: Cytotoxicity against human OVCAR-4 cells assessed as inhibition of cell growth measured after 48 hrs by SRB assay; type: functional
UO-31 = experiment: Cytotoxicity against human UO-31 cells assessed as inhibition of cell growth measured after 48 hrs by SRB assay; type: functional
A498 = experiment: Cytotoxicity against human A498 cells assessed as inhibition of cell growth measured after 48 hrs by SRB assay; type: functional
NCI-H522 = experiment: Cytotoxicity against human NCI-H522 cells assessed as inhibition of cell growth measured after 48 hrs by SRB assay; type: functional
[1] = Relative resistance, ratio of IC50 for inhibition of beta3 Tubulin (unknown origin) expressed in human HeLa cell line assessed as inhibition of cell proliferation to IC50 antiproliferative activity against human HeLa cells
SNB-75 = experiment: Cytotoxicity against human SNB-75 cells assessed as inhibition of cell growth measured after 48 hrs by SRB assay; type: functional
NCI/ADR-RES = experiment: Cytotoxicity against human NCI/ADR-RES cells assessed as inhibition of cell growth measured after 48 hrs by SRB assay; type: functional
HCC 2998 = experiment: Cytotoxicity against human HCC 2998 cells assessed as inhibition of cell growth measured after 48 hrs by SRB assay; type: functional
UACC-62 = experiment: Cytotoxicity against human UACC-62 cells assessed as inhibition of cell growth measured after 48 hrs by SRB assay; type: functional
T47D = experiment: Cytotoxicity against human T47D cells assessed as inhibition of cell growth measured after 48 hrs by SRB assay; type: functional
HCT-116 = experiment: Cytotoxicity against human HCT-116 cells assessed as inhibition of cell growth measured after 48 hrs by SRB assay; type: functional
LOX IMVI = experiment: Cytotoxicity against human LOX IMVI cells assessed as inhibition of cell growth measured after 48 hrs by SRB assay; type: functional
U-251 = experiment: Cytotoxicity against human U-251 cells assessed as inhibition of cell growth measured after 48 hrs by SRB assay; type: functional
RPMI-8226 = experiment: Cytotoxicity against human RPMI-8226 cells assessed as inhibition of cell growth measured after 48 hrs by SRB assay; type: functional
ACHN = experiment: Cytotoxicity against human ACHN cells assessed as inhibition of cell growth measured after 48 hrs by SRB assay; type: functional
DU-145 = experiment: Cytotoxicity against human DU-145 cells assessed as inhibition of cell growth measured after 48 hrs by SRB assay; type: functional
SF-295 = experiment: Cytotoxicity against human SF-295 cells assessed as inhibition of cell growth measured after 48 hrs by SRB assay; type: functional
Hs-578T = experiment: Cytotoxicity against human Hs-578T cells assessed as inhibition of cell growth measured after 48 hrs by SRB assay; type: functional
Bos taurus = organism: Bos taurus; experiment: Inhibition of [3H]colchicine binding to bovine tubulin at 5 uM measured after 10 mins by scintillation counting
Outline: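 Purified bovine brain tubulin at 1.0 µM was mixed with 5.0 µM [3H]colchicine and inhibitor, plus components that stabilize colchicine binding, in 5% DMSO; tubulin was added last, on ice. Binding ran 10 min at 37 °C and was stopped with ice water. Mixtures were filtered through stacked DEAE-cellulose filters, and bound radiolabel was measured by scintillation counting.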

MCF7 = experiment: Cytotoxicity against human MCF7 cells assessed as inhibition of cell growth measured after 48 hrs by SRB assay; type: functional
SF-539 = experiment: Cytotoxicity against human SF-539 cells assessed as inhibition of cell growth measured after 48 hrs by SRB assay; type: functional
SF-268 = experiment: Cytotoxicity against human SF-268 cells assessed as inhibition of cell growth measured after 48 hrs by SRB assay; type: functional
HCT-15 = experiment: Cytotoxicity against human HCT-15 cells assessed as inhibition of cell growth measured after 48 hrs by SRB assay; type: functional
HL-60(TB) = experiment: Cytotoxicity against human HL-60(TB) cells assessed as inhibition of cell growth measured after 48 hrs by SRB assay; type: functional
CAKI-1 = experiment: Cytotoxicity against human CAKI-1 cells assessed as inhibition of cell growth measured after 48 hrs by SRB assay; type: functional
A549 = experiment: Cytotoxicity against human A549 cells assessed as inhibition of cell growth measured after 48 hrs by SRB assay; type: functional
HOP-62 = experiment: Cytotoxicity against human HOP-62 cells assessed as inhibition of cell growth measured after 48 hrs by SRB assay; type: functional
KM12 = experiment: Cytotoxicity against human KM12 cells assessed as inhibition of cell growth measured after 48 hrs by SRB assay; type: functional
OVCAR-5 = experiment: Cytotoxicity against human OVCAR-5 cells assessed as inhibition of cell growth measured after 48 hrs by SRB assay; type: functional

SMILES: COc1cccc2cc(N(C)c3nc(C)nc4c3CCC4)ccc12
- GI50 (SNB-19): < 10 nM
- GI50 (OVCAR-4): 10.9 nM
- GI50 (UO-31): 10.7 nM
- GI50 (A498): < 10 nM
- GI50 (NCI-H522): < 10 nM
- Ratio IC50 [1]: 0.8
- GI50 (SNB-75): 1890 nM
- GI50 (NCI/ADR-RES): < 10 nM
- GI50 (HCC 2998): < 10 nM
- GI50 (UACC-62): 1490 nM
- GI50 (T47D): < 10 nM
- GI50 (HCT-116): < 10 nM
- GI50 (LOX IMVI): < 10 nM
- GI50 (U-251): < 10 nM
- GI50 (RPMI-8226): < 10 nM
- GI50 (ACHN): < 10 nM
- GI50 (DU-145): < 10 nM
- GI50 (SF-295): < 10 nM
- GI50 (Hs-578T): < 10 nM
- inhibition (Bos taurus): 98%
- GI50 (MCF7): < 10 nM
- GI50 (SF-539): < 10 nM
- GI50 (SF-268): < 10 nM
- GI50 (HCT-15): < 10 nM
- GI50 (HL-60(TB)): < 10 nM
- GI50 (CAKI-1): < 10 nM
- GI50 (A549): < 10 nM
- GI50 (HOP-62): < 10 nM
- GI50 (KM12): < 10 nM
- GI50 (OVCAR-5): < 10 nM
